ChEMBL document CHEMBL1158118, “Decaspirones F-I, bioactive secondary metabolites from the saprophytic fungus Helicoma viridis” (2006)
The source made the active and inactive calls. The calls are words filed in the database; no cut-off is given here.

Assays:
Pseudomonas aeruginosa = experiment: Antibacterial activity against […] Pseudomonas aeruginosa ATCC 27853 at 100 ug/disk by standard disk assay; format: functional; conditions: read-out: IZ
Procedure, shortened: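 Disk diffusion on agar; compounds loaded onto 6 mm paper disks at 100 µg/disk and placed on the plate surface. Plates incubated at 37 °C for 24 h, then zone of inhibition recorded in mm. Ciprofloxacin at 100 µg/disk served as reference.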

Staphylococcus aureus = experiment: Antibacterial activity against Staphylococcus aureus ATCC 6538 at 100 ug/disk by standard disk assay; format: functional, organism-based
Procedure, shortened: (§1)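 Test compound loaded onto 6 mm paper disks at 100 µg/disk and laid on the agar surface. Plates incubated at 37 °C for 24 h, then scored for a zone of inhibition.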

Streptococcus mutans = experiment: Antibacterial activity against Streptococcus mutans ATCC 25175 at 100 ug/disk by standard disk assay; format: functional, organism-based; procedure, shortened: as §1
Enterococcus faecalis = experiment: Antibacterial activity against Enterococcus faecalis ATCC 19433 at 100 ug/disk by standard disk assay; format: functional, organism-based; procedure, shortened: as §1
Micrococcus luteus = experiment: Antibacterial activity against Sarcina lutea CMCC B28001 at 100 ug/disk by standard disk assay; format: functional, organism-based; procedure, shortened: as §1
Geotrichum candidum = experiment: Antifungal activity against Geotrichum candidum AS2.498 at 100 ug/disk by standard disk assay; format: functional, organism-based
Procedure, shortened: (§2)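 Paper disks (6 mm diameter) carrying 100 µg of test compound placed on the agar surface. Plates kept at 25 °C for 48 h and checked for a zone of inhibition.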

Candida albicans = experiment: Antifungal activity against Candida albicans ATCC 10231 at 100 ug/disk by standard disk assay; format: functional, organism-based; procedure, shortened: as §2
Aspergillus fumigatus = experiment: Antifungal activity against Aspergillus fumigatus ATCC 10894 at 100 ug/disk by standard disk assay; format: functional, organism-based; procedure, shortened: as §2
Lactococcus lactis = experiment: Antibacterial activity against Lactococcus lactis PCM 2379 at 100 ug/disk by standard disk assay; format: functional; conditions: read-out: IZ; procedure, shortened: as §1

SMILES | zone of inhibition at 100 µg/disc (Pseudomonas aeruginosa) | Activity (Staphylococcus aureus) | Activity (Streptococcus mutans) | Activity (Enterococcus faecalis) | Activity (Micrococcus luteus) | Activity (Geotrichum candidum) | Activity (Candida albicans) | Activity (Aspergillus fumigatus) | zone of inhibition at 100 µg/disc (Lactococcus lactis)
O=C(O)c1cn(C2CC2)c2cc(N3CCNCC3)c(F)cc2c1=O [CIPROFLOXACIN] | 22 mm | – | – | – | – | – | – | – | –
O[C@@H]1C=C[C@H](O)[C@@H]2[C@@H]1C1(C=C[C@@H]2O)Oc2cccc3cccc(c23)O1 [DECASPIRONE F] | 8 mm | inactive | inactive | inactive | inactive | inactive | inactive | inactive | –
O=C1CC[C@@H](O)[C@@H]2[C@@H]1[C@@H](O)C=CC21Oc2cccc3cccc(c23)O1 [DECASPIRONE G] | 8 mm | inactive | inactive | inactive | inactive | inactive | inactive | inactive | 12 mm
O[C@H]1[C@@H]2[C@H]([C@@H](O)C=CC23Oc2cccc4cccc(c24)O3)[C@@H](O)C[C@@H]1O [DECASPIRONE H] | 8 mm | inactive | inactive | inactive | inactive | inactive | inactive | inactive | –
O=C1CCC(O)c2c(Oc3cccc4cccc(O)c34)cccc21 (centres undefined) [DECASPIRONE I] | 8 mm | inactive | inactive | inactive | inactive | inactive | inactive | inactive | –
